Assay outcomes (PubChem)
CHO parental Ca – signal in parental CHO cells, OX1R antagonist counter-screen; hit rate 0.63% among 330,000; AID 463079; parental CHO-K1, ATP-induced calcium, Fluo-8 fluorescence; inhibition, % at 5.6 µM;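 active means inhibition above that plate's mean sample inhibition plus 3 SD, cut at about 26% in these data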;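 further: 0% = ATP-challenged DMSO wells and 100% = DMSO wells without ATP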
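Measured by: calcium-sensitive Fluo-8 fluorescence / Test system: CHO parental line / Controls: ATP-challenged DMSO wells low, unchallenged DMSO wells high / Measure: % inhibition / Compound: single nominal dose of 5.6 µM per compound / Replicates: single well per compound, no replicates / Reagent: ATP as calcium-mobilizing challenge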
OX1R antag-1 – blocks the human orexin 1 receptor | O43613 | OX1R-expressing cells, FRET antagonist read-out | inhibition, % at 6.6 µM | hit rate 1.8% among 330,000 | AID 485270; in the data active means inhibition mostly above about 38%, no sharp cut-off; inactive means mostly below about 40%;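 further: 0% = agonist challenge alone and 100% = reference antagonist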
GalR3 antagonist – blocks the human galanin receptor 3 | inhibition, % at 3 µM | HEK293 GalR3-CNG cAMP membrane potential fluorescence; galR3 body fused to GalR1 C-terminus | hit rate 0.44% among 360,000;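 active means inhibition above the screen-wide average plus 3 SD, cut at about 13% in these data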;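 further: forskolin and galanin both at EC90 stimulate the cells; cAMP rise reported by CNG channel membrane potential dye signal; 0% = forskolin plus galanin with DMSO and 100% = forskolin alone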
Target sequence (O60755 1-299 limits assumed): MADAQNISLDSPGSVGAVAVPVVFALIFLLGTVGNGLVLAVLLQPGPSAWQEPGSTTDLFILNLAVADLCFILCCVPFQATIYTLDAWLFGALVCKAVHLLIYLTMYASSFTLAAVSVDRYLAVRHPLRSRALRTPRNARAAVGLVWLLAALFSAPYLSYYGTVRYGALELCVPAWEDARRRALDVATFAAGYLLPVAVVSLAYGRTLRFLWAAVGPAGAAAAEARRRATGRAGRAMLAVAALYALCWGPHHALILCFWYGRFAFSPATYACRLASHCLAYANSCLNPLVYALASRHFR
GPR7 antagonist – blocks human GPR7 receptor signaling | inhibition, % at 4.4 µM | hit rate 1.1% among 290,000 | GPR7-expressing cells, fluorescence antagonist assay | P48145; in the data active means inhibition above about 16%, passing the limit was not always enough;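 further: cells stimulated with the agonist NPW; 0% = agonist with vehicle and 100% = vehicle without agonist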
Target sequence (P48145 whole entry, looked up): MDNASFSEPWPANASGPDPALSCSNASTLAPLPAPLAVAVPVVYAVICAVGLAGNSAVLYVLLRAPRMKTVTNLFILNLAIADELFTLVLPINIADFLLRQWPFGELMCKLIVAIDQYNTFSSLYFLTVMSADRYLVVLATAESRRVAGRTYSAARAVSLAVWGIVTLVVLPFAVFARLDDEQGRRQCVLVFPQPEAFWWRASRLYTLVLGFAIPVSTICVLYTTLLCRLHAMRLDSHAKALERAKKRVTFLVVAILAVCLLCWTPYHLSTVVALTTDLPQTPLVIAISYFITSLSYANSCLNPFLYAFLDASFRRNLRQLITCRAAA
OX1R antag-2 – human HCRTR1 antagonism; inhibition, % at 5 µM; AID 434989; hit rate 0.43% among 330,000; O43613; CHO/OX1R cells, Fluo-8 calcium fluorescence, orexin A;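 active means inhibition above its plate's threshold, mean inhibition of all tested compounds on the plate plus 3 SD, cut at about 37% in these data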;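 further: 0% = orexin A challenge wells and 100% = SB-334867-A antagonist wells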
* = called active by the depositor; . = no result shown. Compounds with a hit are over-represented: about 3.1% of the library has one in this group of screens.

SMILES | CHO parental Ca | OX1R antag-1 | GalR3 antagonist | GPR7 antagonist | OX1R antag-2
O=C(CN1C(=O)C(=O)N(C2CCCC2)C1=O)Nc1ccc([N+](=O)[O-])cc1 | . | . | 1.5 | . | .
COc1cccc(C(=O)NN2CC(O)=C(c3nc4ccccc4n3C)C2=N)c1 | -12.8 | 12.7 | . | 12.0 | -9.4
O=C(CNCC1CCCCC1)Nc1ccc(N2CCCCC2)cc1 | -8.5 | 7.5 | . | 2.7 | -24.0
COc1ccccc1C(CNC(=O)c1ccc(-c2ccccc2Cl)o1)N1CCCC1 (stereo not given) | -35.0 | 4.2 | -2.8 | . | -33.7
O=C(Cc1ccccc1)NCC1CCCO1 (stereo not given) | 6.7 | 28.6 | 3.4 | 0.9 | -4.6
CN(CCO)c1ccc(C=NNc2ccc([N+](=O)[O-])cc2S(=O)(=O)Nc2ccccc2C(=O)O)cc1 | -18.0 | 24.0 | -2.1 | . | -12.9
Nc1ccc(-c2cc(-c3cccc(N)c3)nc(-c3ccccc3)n2)cc1 | 22.8 | 0.9 | -3.5 | 28.7* | 8.9
O=[N+]([O-])c1cc(C(F)(F)F)ccc1NCCc1ccccn1 | 11.3 | 20.2 | -4.0 | . | -2.0
C=CC[n+]1ccc(/C=C2\C=Cc3cc(C)ccc3N2CC)c2ccccc21 | . | . | . | 26.0* | .
COCCNC(=O)C(c1ccc(F)cc1)N(Cc1cccs1)C(=O)CCC(=O)Nc1ccccn1 (stereo not given) | -17.9 | 76.3* | -7.9 | -6.8 | 16.7
Cn1cccc1C(=O)/C(C#N)=C/c1ccc(F)cc1 | -12.8 | 8.2 | -6.3 | -9.8 | -13.4
CC(C)c1ccc(CN(C)CC(O)c2ccccc2)cc1 (stereo not given) | -18.3 | 16.2 | -1.9 | -4.2 | -16.4
Cc1ccc(C)n1-n1c(C)nc2sc(-c3ccccc3)cc2c1=O | 38.5* | 57.2 | 0.5 | 8.5 | 27.3
CC(C)COC(=O)N1C[C@H](O)C[C@H]1C(=O)Nc1ccc(Cl)cc1 | -4.7 | 2.2 | -10.8 | 6.6 | -12.2
COc1cc2c(cc1[N+](=O)[O-])-c1ccc([N+](=O)[O-])cc1C2 | . | . | -3.0 | . | .
Cc1ccc(NC(=O)Nc2cccc([N+](=O)[O-])c2)cc1F | 8.5 | 35.9 | -2.5 | 30.2* | 14.8
COc1ccc(CN2C(=O)c3ccccc3C2=O)cc1C(=O)N(C)CC(=O)Nc1ccc(C)cc1 | . | . | -5.3 | . | .
Clc1ccc2[nH]c3c(NCCCN4CCOCC4)ncnc3c2c1 | -9.2 | 8.7 | -0.2 | 19.6* | -7.6
CCOc1ccccc1C(=O)Nc1cc(=O)n(C)c(=O)n1C | -0.6 | 17.1 | 0.3 | -4.8 | -11.5
Cc1ccc(SCC(=O)OCC(=O)NCCc2ccccc2)cc1 | -7.2 | 3.2 | -2.8 | . | -0.5
COCC(C)NC(=O)c1nn(Cc2ccccc2)c(=O)c2ccccc12 (stereo not given) | -15.7 | 74.5* | 2.9 | -10.9 | -18.3
N#C/C(=C\c1ccc(N2CCCCC2)o1)C(N)=O | -3.9 | 41.6* | 0.4 | -16.5 | 0.9
Cc1csc(=O)n1CC(=O)OCc1nnc(-c2ccc(Cl)cc2)o1 | -16.6 | 17.0 | -5.0 | . | -22.9
CN1CCN(C(=O)c2ccc3c(c2)S(=O)(=O)c2ccccc2C3=O)CC1 | -8.3 | 76.4* | 2.2 | -1.4 | -6.9
Cc1noc(C)c1C(=O)OCC(=O)NCCc1ccc(Cl)cc1 | -11.4 | 6.8 | -4.0 | 19.9* | -16.3
SMILES | CHO parental Ca | OX1R antag-1 | GalR3 antagonist | GPR7 antagonist | OX1R antag-2
CC(C)(C)OC(=O)N1CCC[C@@H]1C(=O)N1CCC[C@@H]1C(=O)NCc1ccccc1 | . | . | -6.5 | . | .
Cn1c(=O)c2c(nc(SCC(=O)NCC3CCCO3)n2Cc2ccc(F)cc2)n(C)c1=O (stereo not given) | -15.2 | 7.0 | -5.0 | -21.7 | -24.8
Cc1ccccc1N(CC(=O)N/N=C/c1ccc(N(C)C)cc1)C(=O)c1ccccc1 | -20.0 | 62.6* | -3.6 | -4.4 | -25.8
COc1cc(C(=S)N2CCOCC2)cc(OC)c1OC(=O)c1ccccc1[N+](=O)[O-] | -22.4 | 33.5* | -5.0 | -11.9 | -14.9
CCOC(=O)CC1=CCc2c1ccc(OC)c2OC | . | . | -4.0 | . | .
Cc1ccc(C(=O)NCC(=O)OCC(=O)NC2CCCC(C)C2C)s1 (stereo not given) | -18.2 | 19.3 | -5.8 | -2.9 | -15.0
CC(Cc1cccs1)NC(=O)Nc1ccc(Cl)c(Cl)c1 (stereo not given) | 62.7* | 49.0* | -1.8 | -5.1 | 47.4*
COc1ccc(/C=C2\N=C(C)OC2=O)cc1[N+](=O)[O-] | -8.1 | 44.8 | 7.3 | -1.8 | 5.8
CCN(CC(=O)NC(C)(C)C)C(=O)c1ccc2c(c1)S(=O)(=O)c1ccccc1C2=O | -23.7 | 56.3* | 6.5 | -1.4 | -29.0
Cc1ccccc1NS(=O)(=O)c1cccc2nsnc12 | -5.0 | 8.4 | -10.0 | -2.1 | -16.5
CCOc1ccccc1NC(=O)CSc1nc2cccnc2n1C | -6.5 | 52.5* | -1.9 | 1.5 | 4.6
Cc1ccc(NC(=O)CCNC(=O)N2CC(=O)Nc3ccccc32)cc1Cl | . | . | -0.8 | . | .
CCN(CC)S(=O)(=O)c1ccc(Cl)c(NC(=O)COC(=O)c2ccc(O)cc2)c1 | -4.6 | 28.9 | -1.5 | 5.9 | -18.4
Cc1ccc(NC(=O)COc2ccccc2C(N)=O)cc1S(=O)(=O)N1CCCCCC1 | 27.9 | 22.6 | 1.8 | . | 53.0*
COc1ccccc1-c1nnc2sc(-c3ccc(N(C)C)cc3)nn12 | -18.8 | 69.0* | 11.4 | 18.3 | 14.5
CCCCOC(=O)c1ccc(NC(=O)c2ccccc2OC)cc1 | -5.8 | 47.3 | -3.6 | -1.2 | 1.6
Cc1ccc(C(=O)Nc2ncc([N+](=O)[O-])s2)cc1 | 12.0 | 54.2* | -11.8 | 14.2 | 1.6
Cc1ccc(NC(=O)Cn2cnc(C(=O)Nc3ccc(C)c(C)c3)n2)cc1C | -4.6 | 7.0 | -5.6 | . | -0.8
O=[N+]([O-])c1ccc(S(=O)(=O)N2CCN(c3ccc(N4CCOCC4)nn3)CC2)cc1 | -7.4 | 45.7* | 1.2 | . | -9.1
Cc1ccc(NC(=O)c2ccccc2NS(=O)(=O)c2ccc(Cl)s2)cc1S(=O)(=O)N1CCOCC1 | 0.6 | 62.6* | -2.8 | 10.7 | 20.8
COc1ccc(CN(C(=O)CSc2nnc(-c3ccccc3C)o2)c2ccc(F)cc2)cc1 | -21.4 | 48.1 | -2.0 | -12.6 | -15.8
N#Cc1cc2c(=O)n3ccccc3nc2n(Cc2cccnc2)c1=O | -4.5 | 41.1 | -2.9 | . | -15.3
COc1ccc(NCc2cc3cc(OC)ccc3[nH]c2=O)cc1 | -21.6 | 47.0* | -6.0 | -2.3 | -34.4
Cc1ccc(-c2nn3c(C)nnc3s2)cc1NC(=O)c1cccs1 | -18.5 | 12.5 | -1.2 | 3.4 | -17.9
CC(Cc1cccs1)NC(=O)Nc1ccc(Cl)cc1 (stereo not given) | -0.4 | 25.3 | -2.5 | -5.0 | -0.2
CS(=O)(=O)N1CCN(c2ccc([N+](=O)[O-])cc2F)CC1 | -14.3 | 36.6 | -1.2 | -9.6 | -10.6
O=C(NCCNC(=O)c1cc(OCC(F)(F)F)ccc1OCC(F)(F)F)Nc1cccc(C(F)(F)F)c1 | 6.8 | 0.7 | -3.9 | 20.8* | -17.1
